Data on 167 variants can be found in the RNAGym collection of RNA variant scans (doi:10.1126/science.aae0568).

Fewer inactive variants are shown than the library holds.

B1: tRNA (parent)
chain: GUUCCGUUGGCGUAAUGGUAACGCGUCUCCCUCCUAAGGAGAAGACUGCGGGUUCGAGUCCCGUACGGAACG

The data set covers variants of B1. Briefly: yeast fitness relative to wild type (ratio to wild type); higher = fitter; tRNA-Arg(CCU), competitive growth, 37 C, YPD. A digest of the protocol:
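Variants of the tRNA-Arg(CCU) gene were chemically synthesised with a 3% per-site mutation rate across 69 sites and placed at the native genomic locus in Saccharomyces cerevisiae. Six parallel replicates of the pooled strains were competed in YPD at 37°C for 24 hours, and gene amplicons from the start and end populations were read by 100-nucleotide paired-end sequencing. Darwinian fitness relative to wild type was derived from changes in genotype frequencies. Genotypes required ≥ 100 starting reads, and estimates < 0.5 were set to 0.5.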
Regarding C24G C30G C31U U35A A36U G44A, the yeast fitness stood at 0.695.
Consider C24G A37G G63C C66G, for which the yeast fitness is no more than 0.5.
As to C24G G56C U59A C60G C62G A70C, the yeast fitness turned out to be 0.617.
In the case of C24G C30U C49G, the yeast fitness came to 0.664.
Take C24U A40G G58C: the yeast fitness was found to be 0.579.
Take C24G C55A A70C: the yeast fitness was no more than 0.5.
In the case of C24G A43C A57U, the yeast fitness is no more than 0.5.
C24U: the yeast fitness came to 0.983.
With C24G A36G A42C C61U C62G, the yeast fitness was no more than 0.5.
As to C24G C29A G44C C61U, the yeast fitness is 0.787.
As to C24U A42C C46A U54A, the yeast fitness is no more than 0.5.
The value for C24G A43G U47A U53A G68C was no more than 0.5; that for C24G C27A A45C C62G was no more than 0.5.
In the case of C24G C29G C49G it was no more than 0.5; in that of C24G C29U G38C, 0.62.
Regarding C24G A36G C55A, the yeast fitness was no more than 0.5.
Regarding C24G A43U, the yeast fitness is 0.703.
In the case of C24G A43C it was 0.543; in that of C24G A42C, 0.63.
With C24G A42G, the yeast fitness worked out at 0.587.
On to C24G C27U C29G C34G A36G A43U, for which the yeast fitness was no more than 0.5.
The value for C24G C29A A43U was no more than 0.5.
The value for C24G C61G G68A was no more than 0.5.
As to C24G G25C A45G, the yeast fitness turned out to be 0.512.
As to C24G C31A C33U U35A A57G U64C, the yeast fitness was no more than 0.5.
With C24G U28G C46G, the yeast fitness is no more than 0.5.
For C24G C29G U32A G52C, the yeast fitness is no more than 0.5.
As for C24G G48A G52C A57C C60U, the yeast fitness is no more than 0.5.
For the variant C24G C60U, the yeast fitness came out at 0.61.
As to C24G C62U, the yeast fitness is 0.562.
In the case of C24G C62G, the yeast fitness was 0.541.
In the case of C24G U26C A37G U54G C61G, the yeast fitness turned out to be 0.51.
The value for C24G U26A C60G was no more than 0.5; that for C24G A36G A40C C55G G63C was no more than 0.5; that for C24G U47G U53C was 0.713.
As to C24U A37G G39A G48C A69C, the yeast fitness is no more than 0.5.
On to C24G C31U G50C, for which the yeast fitness was 0.56.
The value for C24G C31G G51A was no more than 0.5; that for C24G G56A was 0.618.
Regarding C24G C27U U53A, the yeast fitness is no more than 0.5.
In the case of C24G C46U C49G G51C C66G, the yeast fitness is 0.639.
In the case of C24G U47C G68C A70C, the yeast fitness is no more than 0.5.
Take C24G U26A C31U A45C A69U: the yeast fitness is no more than 0.5.
C24G A45G G51C U54A G56C: the yeast fitness is no more than 0.5.
On to C24G C60U A69C, for which the yeast fitness is no more than 0.5.
For C24G A36G G50U U53A, the yeast fitness is no more than 0.5.
Regarding C24G C30U C34A C60U, the yeast fitness is no more than 0.5.
Take C24G C34U U47A: the yeast fitness was no more than 0.5.
For C24G C34U A36C C46A U54A A57G, the yeast fitness worked out at 0.566.
Take C24G C31G C33A G50C C55G A57U C62U U64C: the yeast fitness was no more than 0.5.
C24G G44C C66U: the yeast fitness was no more than 0.5.
In the case of C24G C33A C62A it was no more than 0.5.
C24G C55U G68C: the yeast fitness is no more than 0.5.
In the case of C24G A42G A65G it was no more than 0.5.
In the case of C24G A37G G52C U64C, the yeast fitness turned out to be 0.602.
As for C24G G25A G48A, the yeast fitness was determined as 0.697.
With C24G C33U A37U C55A G68C, the yeast fitness was no more than 0.5.
In the case of C24G C29G G67A it was 0.57.
For C24G C27G A45C, the yeast fitness is no more than 0.5.
Turning to C24G A36U A43U U64C, the yeast fitness was no more than 0.5.
In the case of C24G U28C U32G A69G, the yeast fitness is no more than 0.5.
For C24G U53A C55G, the yeast fitness is no more than 0.5.
For C24G C33U, the yeast fitness is 0.646.
Regarding C24G C33G, the yeast fitness was determined as 0.666.
As to C24U A36C, the yeast fitness was 0.716.
The value for C24U A36U was 0.592.
In the case of C24U A36G it was 0.88; in that of C24G C27G, 0.593; in that of C24G G48A G68A, no more than 0.5.
In the case of C24G A43C G52C C55U A69C it was no more than 0.5.
As to C24G C60G A70G, the yeast fitness was no more than 0.5.
As for C24G C31G G68A A70U, the yeast fitness is no more than 0.5.
On to C24G U32C, for which the yeast fitness amounted to 0.599.
The value for C24G C31G C33U C46G U54G G67U was 0.645; that for C24G C60U G68A was 0.789.
As for C24G C30G A70G, the yeast fitness came to 0.638.
On to C24U A37G C49G, for which the yeast fitness was no more than 0.5.
In the case of C24G C34G G38C C62G A69C it was no more than 0.5; in that of C24U A37G A45U, 0.562.
For the variant C24U A36C A43U, the yeast fitness came out at 0.578.
In the case of C24U A37G A43G A70U it was no more than 0.5.
In the case of C24G C33G C66U, the yeast fitness was no more than 0.5.
Consider C24G U53G U54A G58C, for which the yeast fitness turned out to be 0.552.
Take C24G C33U C60G: the yeast fitness was found to be 0.519.
For the variant C24G C27U U28C, the yeast fitness was no more than 0.5.
Take C24G A43G U47A: the yeast fitness was no more than 0.5.
As for C24G C30A A40C A57G C61U, the yeast fitness is no more than 0.5.
With C24U A37C G39C A43G, the yeast fitness was no more than 0.5.
Take C24G C31U G48A C49U: the yeast fitness was 0.785.
The value for C24G G39C A45G U54A was no more than 0.5; that for C24G G25A C34A C46G was no more than 0.5; that for C24U A43G A69U was 0.819.
As to C24G C30A U47C, the yeast fitness came to 0.586.
On to C24G C49G G56A, for which the yeast fitness was 0.574.
In the case of C24G U47A C55G it was 0.847; in that of C24G G50C G68C, 0.629; in that of C24G G56A A57C, no more than 0.5.
In the case of C24G U59C, the yeast fitness worked out at 0.65.
C24U A43C C60A: the yeast fitness is no more than 0.5.
Turning to C24G G68C A70C, the yeast fitness worked out at 0.578.
Turning to C24G C29G G39C, the yeast fitness was determined as 0.513.
For C24U A40G C46A, the yeast fitness was determined as 0.723.
For C24G U26C U32A A36C C49G G51C C66U G68A, the yeast fitness is no more than 0.5.
In the case of C24G C61G C62U C66U it was no more than 0.5.
In the case of C24G U54A A65U C66U it was no more than 0.5; in that of C24G A36C C55G A65G, no more than 0.5.
Take C24G G25C C27A U59A C62A: the yeast fitness was no more than 0.5.
In the case of C24G C31U A37G G50C A57U it was 0.648; in that of C24G C31U C61U, no more than 0.5.
Consider C24G C66U, for which the yeast fitness was 0.533.
As for C24G C66G, the yeast fitness is 0.691.
The value for C24G C30G U59G was 0.64; that for C24G G44C G58C was 0.547.
Turning to C24G C49U C61A, the yeast fitness is no more than 0.5.
With C24G A37G, the yeast fitness stood at 0.612.
Take C24G A37C: the yeast fitness was 0.563.
In the case of C24G A40C U64A A65C, the yeast fitness was no more than 0.5.
Take C24G G39C: the yeast fitness came out at 0.608.
Take C24G C61U: the yeast fitness turned out to be 0.59.
As for C24G G25A C31G A57U, the yeast fitness is 0.532.
Consider C24G C30A A40C, for which the yeast fitness came to 0.547.
For the variant C24G C34U U35A A42C C66A, the yeast fitness was no more than 0.5.
Consider C24G A40C C49A A69U, for which the yeast fitness was 0.589.
In the case of C24G C29G C46G G67C it was no more than 0.5.
The value for C24G C30G C55G was no more than 0.5; that for C24G G38C G50C was no more than 0.5; that for C24G A40U A43U C49G G50C C61U C66U was no more than 0.5.
For the variant C24G G25A A36C G67U, the yeast fitness is no more than 0.5.
C24U A36U A37G A40C: the yeast fitness is no more than 0.5.
For the variant C24G C33U C62A A70G, the yeast fitness is no more than 0.5.
Turning to C24G C33U C49G A57U C61G, the yeast fitness was no more than 0.5.
For the variant C24G C33U A43G U47A C60A, the yeast fitness is no more than 0.5.
Take C24G U47G: the yeast fitness is no more than 0.5.
As for C24G U47C, the yeast fitness is 0.688.
The value for C24G U47A was 0.57; that for C24G C33U A43G U47A was 0.682; that for C24G G63C A65U was 0.596.
In the case of C24U A37U G63C, the yeast fitness is no more than 0.5.
Turning to C24G A37C C49U A69U, the yeast fitness was found to be 0.545.
The value for C24G C34U A36C was no more than 0.5.
In the case of C24G U53G C60A, the yeast fitness is no more than 0.5.
For C24U A42U A43C, the yeast fitness amounted to 0.889.
As for C24U A42U A43U, the yeast fitness is 1.02.
Regarding C24G U64A, the yeast fitness was 0.631.
For the variant C24G U64C, the yeast fitness was 0.567.
On to C24G C30U C34U, for which the yeast fitness is no more than 0.5.
As to C24G C27U C33U A45G G50C G68A, the yeast fitness is no more than 0.5.
For C24G U47C U53G U54A G58C, the yeast fitness is no more than 0.5.
Turning to C24G A42G A69U, the yeast fitness was no more than 0.5.
Turning to C24G A42G A43U C46U C62U, the yeast fitness was no more than 0.5.
As to C24G C33G C60A G63A, the yeast fitness is no more than 0.5.
With C24G C31U C33G A42C A43U, the yeast fitness is 0.574.
Turning to C24G C29G, the yeast fitness is no more than 0.5.
Consider C24G C29U, for which the yeast fitness came out at 0.521.
For C24G G38A U64A, the yeast fitness was no more than 0.5.
Turning to C24G C30U A40G G44A U47C G51C, the yeast fitness was no more than 0.5.
For C24G C27U C33U G48A G50C G68A, the yeast fitness is no more than 0.5.
Regarding C24G U26A C29G U32A, the yeast fitness worked out at 0.516.
For the variant C24G C31U C60G, the yeast fitness is no more than 0.5.
Regarding C24G C46G G48A C55U U64A A69C, the yeast fitness was 0.5.
As for C24G C55U A65G, the yeast fitness amounted to 0.546.
For the variant C24G C49U A57U, the yeast fitness was no more than 0.5.
Regarding C24G C33U A65U, the yeast fitness was no more than 0.5.
Consider C24G C46G C66U, for which the yeast fitness is no more than 0.5.
The value for C24U A43C C49U G51U was no more than 0.5; that for C24G G38C A65U was 0.509; that for C24G U35C was no more than 0.5.
